# Measured values reported in article PMC8463269 (Acta Pharmaceutica Sinica. B, 2021).
# Where two headings read alike, the source gives them in different places. Where a SMILES comes first, the peptide text is derived from it. Bridges are numbered along the chain shown (N, C = ends). [ ]: non-standard residue; d: D form. S5 = C=CCCC[C@](C)(N)C(=O)O
# Tests used:
# [1] = test system: H358 cells; test: Cell viability, CCK8 assay; format: cell-based; conditions: read-out: IC50, H358 cell viability, n = 3
# In short: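 H358 cells in RPMI-1640 with 10% FBS were plated overnight, then incubated with diluted series of test peptide for 24 h, or 36, 48 and 72 h. CCK8 reagent was added for 1 h at 37 °C and absorbance read at 450 nm. Mean ± SD of three independent experiments.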
# [2] = Plasma stability in rat plasma; format: in vitro ADME, Sprague–Dawley rats; conditions: 1300 μg/mL, 0 min, HPLC
# In short: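 Heparinised blood was drawn from the femoral artery of Sprague–Dawley rats and centrifuged at 4 °C, 4000 r/min for 10 min to give plasma. Plasma spiked with test peptide was incubated at 37 °C. Aliquots were precipitated in 3 volumes of methanol–acetonitrile (50:50), vortexed and centrifuged, and the supernatant was analysed by C18 RP-HPLC with a 0.1% TFA water/acetonitrile gradient.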
# [3] = Circular dichroism spectroscopy, α-helicity; format: physicochemical; conditions: CD, 0.3 mg/mL in 1×PBS pH 7.4, 25 °C, 190–260 nm, average of three readings
# In short: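 Spectra were taken in a 1.0 mm path quartz cell with 1 nm bandwidth, 50 nm/min scan speed and 1 s response time. Peptide was also run in PBS with 50% trifluoroethanol. Spectra were converted to mean residue ellipticity (deg·cm²/dmol) versus wavelength.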
# [4] = target: KRAS^G12C protein (Homo sapiens, UniProt P01116, G12C); test: Bio-Layer Interferometry; format: binding
# In short: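 The biotinylated protein was captured on SSA sensors in an Octet RED 96. Test peptides were run at various concentrations, and KD was calculated from the binding kinetics.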
# [5] = test system: H358 cells; test: Annexin V-FITC apoptosis assay by flow cytometry; format: cell-based; conditions: 24 h, control 36.42%
# [6] = test system: BAX; test: Western blot, BAX expression in H358 cells; format: cell-based; conditions: H358 cells, 0, 5, 10, 20 μmol/L, 24 h
# In short: (§1)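 H358 cells treated with test peptide for 24 h were lysed on ice for 1 h in buffer with phosphatase inhibitor cocktail and PMSF. Proteins were separated by SDS-PAGE and transferred to PVDF. Membranes were incubated with primary antibody at 4 °C overnight, then HRP goat anti-rabbit IgG for 100 min, and imaged by chemiluminescence. GAPDH was probed alongside.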
# [7] = test system: cyclin-dependent kinase 1 (CDK1); test: Western blot, CDK1 expression in H358 cells; format: cell-based; conditions: H358 cells, 0, 5, 10, 20 μmol/L, 24 h
# In short: as §1
# [8] = test system: cyclin B1; test: Western blot, cyclin B1 expression in H358 cells; format: cell-based; conditions: H358 cells, 0, 5, 10, 20 μmol/L, 24 h
# In short: as §1
# [9] = test system: caspase 3; test: Western blot, caspase 3 expression in H358 cells; format: cell-based; conditions: H358 cells, 0, 5, 10, 20 μmol/L, 24 h
# In short: as §1
# [10] = circular dichroism; conditions: PBS; pH 7.4; 25 °C; 0.3 mg/mL
# [11] = test system: BCL-2; test: Western blot, BCL-2 expression in H358 cells; format: cell-based; conditions: H358 cells, 0, 5, 10, 20 μmol/L, 24 h
# In short: as §1
# [12] = test system: H358 cells; test: Cell cycle analysis by flow cytometry; format: cell-based; conditions: 24-h treatment, highest concentration of the series, control 16.76%
# [13] = test system: trypsin; test: Enzymatic degradation by trypsin; format: in vitro ADME; conditions: 150 μg/mL peptide, 3 μg/mL trypsin, NH4HCO3 buffer, 37 °C, HPLC, n = 3
# In short: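 Test peptide was digested with trypsin or chymotrypsin (peptide:enzyme weight ratio 50:1) in NH4HCO3 buffer at 37 °C. Samples were taken at 0, 30 min and 1, 2, 6, 12 and 24 h and quenched with 1% (v/v) formic acid. Analysis was by C18 RP-HPLC with a 0.1% TFA water/acetonitrile gradient (20→90% B over 30 min, 1 mL/min).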
# [14] = target: hexahistidine-tagged recombinant human KRAS^G12C (human) (UniProt P01116); test: BLI
molecule,measurement,setting,value
"CC[C@H](C)[C@H](NC(=O)CNC(=O)[C@H](Cc1ccccc1)NC(=O)[C@H](Cc1ccccc1)NC(=O)[C@H](CCCNC(=N)N)NC(=O)[C@H](CCCNC(=N)N)NC(C)=O)C(=O)N[C@@]1(C)CCCC=CCCC[C@@](C)(C(=O)N[C@@H](CC(C)C)C(=O)N[C@@H](CCCCN)C(=O)N[C@H](C(=O)N[C@@H](CCC(=O)O)C(=O)N[C@@H](CCC(=O)O)C(=O)NCC(=O)N[C@@H](CC(N)=O)C(N)=O)[C@@H](C)O)NC(=O)[C@H](CC(N)=O)NC(=O)[C@H]([C@@H](C)O)NC(=O)[C@H](CC(C)C)NC1=O [Peptide 1, reference compound]",IC50,"[1]; CCK8, 24-h incubation",21.2 µM
same,"plasma stability, characteristic peak in the chromatogram",[2],No characteristic peaks were observed
same,α-helicity in PBS,[3],16.20%
same,Kd,[4],58.3 µM
same,kon,[4],14800 M⁻¹ s⁻¹
CC[C@H](C)[C@H](NC(=O)CNC(=O)[C@H](Cc1ccccc1)NC(=O)[C@H](Cc1ccccc1)NC(C)=O)C(=O)N[C@@]1(C)CCCC=CCCC[C@@](C)(C(=O)N[C@@H](CC(C)C)C(=O)N[C@@H](CCCCN)C(=O)N[C@H](C(=O)N[C@@H](CCC(=O)O)C(N)=O)[C@@H](C)O)NC(=O)[C@H](CC(N)=O)NC(=O)[C@H]([C@@H](C)O)NC(=O)[C@H](CC(C)C)NC1=O [Peptide 2] (Ac-FFGI[S5]LTN[S5]LKTE-NH2; staple 5-9),Kd,[4],21.7 µM
same,kon,[4],43600 M⁻¹ s⁻¹
CC[C@H](C)[C@H](NC(=O)CNC(=O)[C@H](Cc1ccccc1)NC(C)=O)C(=O)N[C@@]1(C)CCCC=CCCC[C@@](C)(C(=O)N[C@@H](CC(C)C)C(=O)N[C@@H](CCCCN)C(=O)N[C@H](C(N)=O)[C@@H](C)O)NC(=O)[C@H](CC(N)=O)NC(=O)[C@H]([C@@H](C)O)NC(=O)[C@H](CC(C)C)NC1=O [Peptide 3] (Ac-FGI[S5]LTN[S5]LKT-NH2; staple 4-8),proportion of apoptotic cells (Q2 + Q3),[5]; 2.5 μmol/L,56.63%
same,proportion of apoptotic cells (Q2 + Q3),[5]; 10 μmol/L,61.40%
same,proportion of apoptotic cells (Q2 + Q3),[5]; 20 μmol/L,70.70%
same,IC50,"[1]; CCK8, 24-h incubation",15.7 µM
same,IC50,"[1]; CCK8, 36-h incubation",7.55 µM
same,IC50,"[1]; CCK8, 48-h incubation",5.75 µM
same,IC50,"[1]; CCK8, 72-h incubation",6.68 µM
same,pro-apoptotic BAX protein expression,[6],insignificant effect
same,CDK1 expression,[7],significantly downregulated
same,cyclin B1 expression,[8],significantly downregulated
same,caspase 3 expression,[9],increased
same,helicity,[10],18.9%
same,α-helicity in PBS,[3],18.93%
same,anti-apoptotic BCL-2 protein expression,[11],obviously inhibited
same,percentage of cells in the G2/M,[12],49.79%
same,kon,[4],4600 M⁻¹ s⁻¹
same,percentage of trypsin hydrolysate (g) of the peptide,[13]; 12 h,78%
same,percentage of trypsin hydrolysate (g) of the peptide,[13]; 24 h,34%
CC[C@H](C)[C@H](NC(=O)CNC(C)=O)C(=O)N[C@@]1(C)CCCC=CCCC[C@@](C)(C(=O)N[C@@H](CC(C)C)C(=O)N[C@@H](CCCCN)C(N)=O)NC(=O)[C@H](CC(N)=O)NC(=O)[C@H]([C@@H](C)O)NC(=O)[C@H](CC(C)C)NC1=O [Peptide 4] (Ac-GI[S5]LTN[S5]LK-NH2; staple 3-7),Kd,[4],25 µM
same,kon,[4],97.6 M⁻¹ s⁻¹
CC[C@H](C)[C@H](NC(C)=O)C(=O)N[C@@]1(C)CCCC=CCCC[C@@](C)(C(=O)N[C@@H](CC(C)C)C(N)=O)NC(=O)[C@H](CC(N)=O)NC(=O)[C@H]([C@@H](C)O)NC(=O)[C@H](CC(C)C)NC1=O [Peptide 5] (Ac-I[S5]LTN[S5]L-NH2; staple 2-6),kon,[4],3.12 M⁻¹ s⁻¹
same,Kd,"[4]; BLI, dissociation rate constant",1.06 s⁻¹
CC(=O)N[C@@]1(C)CCCC=CCCC[C@@](C)(C(N)=O)NC(=O)[C@H](CC(N)=O)NC(=O)[C@H]([C@@H](C)O)NC(=O)[C@H](CC(C)C)NC1=O [Peptide 6] (Ac-[S5]LTN[S5]-NH2; staple 1-5),kon,[4],3.22 M⁻¹ s⁻¹
CC[C@H](C)[C@H](NC(C)=O)C(=O)N[C@@]1(C)CCCC=CCCC[C@@](C)(C(=O)N[C@@H](CC(C)C)C(=O)N[C@@H](CCCCN)C(=O)N[C@H](C(N)=O)[C@@H](C)O)NC(=O)[C@H](CC(N)=O)NC(=O)[C@H]([C@@H](C)O)NC(=O)[C@H](CC(C)C)NC1=O [Peptide 7] (Ac-I[S5]LTN[S5]LKT-NH2; staple 2-6),α-helicity in PBS,[3],17.90%
same,Kd,[4],87.2 µM
same,kon,[4],64.7 M⁻¹ s⁻¹
CC(=O)N[C@@]1(C)CCCC=CCCC[C@@](C)(C(=O)N[C@@H](CC(C)C)C(=O)N[C@@H](CCCCN)C(=O)N[C@H](C(N)=O)[C@@H](C)O)NC(=O)[C@H](CC(N)=O)NC(=O)[C@H]([C@@H](C)O)NC(=O)[C@H](CC(C)C)NC1=O [Peptide 8] (Ac-[S5]LTN[S5]LKT-NH2; staple 1-5),Kd,[4],29.1 µM
same,kon,[4],1750 M⁻¹ s⁻¹
CC[C@H](C)[C@H](NC(=O)CNC(=O)[C@H](Cc1ccccc1)NC(C)=O)C(=O)N[C@@]1(C)CCCC=CCCC[C@@](C)(C(=O)N[C@@H](CC(C)C)C(N)=O)NC(=O)[C@H](CC(N)=O)NC(=O)[C@H]([C@@H](C)O)NC(=O)[C@H](CC(C)C)NC1=O [Peptide 9] (Ac-FGI[S5]LTN[S5]L-NH2; staple 4-8),Kd,[4],64.9 µM
same,kon,[4],1630 M⁻¹ s⁻¹
CC[C@H](C)[C@H](NC(=O)CNC(=O)[C@H](Cc1ccccc1)NC(C)=O)C(=O)N[C@@]1(C)CCCC=CCCC[C@@](C)(C(N)=O)NC(=O)[C@H](CC(N)=O)NC(=O)[C@H]([C@@H](C)O)NC(=O)[C@H](CC(C)C)NC1=O [Peptide 10] (Ac-FGI[S5]LTN[S5]-NH2; staple 4-8),Kd,[4],131 µM
same,kon,[4],294 M⁻¹ s⁻¹
SAH-SOS1A (peptide 1),koff,[14],0.862 s⁻¹
